Screens: PubChem, Broad Institute
Shown are actives, neighbours in structure and some others; about 2.2% of the full set was active somewhere.
Dyrk1A ADPGlo = rat Dyrk1A kinase inhibitors, primary screen, biochemical, single point, plate reader | ADP-Glo luminescence, NFATc1 peptide | inhibition, % at 12.5 µM | actives 0.43% (n = 310,000); in the data active = inhibition above about 50%;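 note: plate controls were vehicle with enzyme for no effect and no enzyme for full effect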
Rtt109 Vps75 = inhibitors of C. albicans Rtt109/Vps75 HAT, primary screen, biochemical, ThioGlo CoA-SH fluorescence, plate reader | inhibition, % at 34.9 µM | actives 0.16% (n = 330,000) | AID 540336, 2011 | purified Rtt109/Vps75, 4 h;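 active = inhibition of at least 50% in every replicate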
CDK5 inh = inhibitors of human CDK5/p35 kinase, primary screen, biochemical, single concentration; Cyclin-dependent kinase 5 (Homo sapiens) + Cyclin-dependent kinase 5 activator 1 (Homo …; Recombinant CDK5/p35, ADP-Glo luminescence, 60 min; inhibition, % at 10 µM; actives 0.01% (n = 330,000); AID 488839, 2010;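 active = highest replicate inhibition of at least 50% and at least 75% of replicates reaching 50%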;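 note: plate controls were DMSO neutral control for no effect and GW8510 at 10 µM for full effect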
Target sequence (Q00535 whole entry, looked up): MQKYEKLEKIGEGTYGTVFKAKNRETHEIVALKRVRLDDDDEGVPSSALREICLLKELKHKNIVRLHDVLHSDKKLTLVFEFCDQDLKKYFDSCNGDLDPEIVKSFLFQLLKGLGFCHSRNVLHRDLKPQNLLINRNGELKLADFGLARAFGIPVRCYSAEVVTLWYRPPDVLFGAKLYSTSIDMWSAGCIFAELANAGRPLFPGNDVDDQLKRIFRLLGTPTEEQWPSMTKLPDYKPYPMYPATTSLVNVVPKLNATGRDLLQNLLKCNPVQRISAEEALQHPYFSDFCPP
Target sequence (Q15078 whole entry, looked up): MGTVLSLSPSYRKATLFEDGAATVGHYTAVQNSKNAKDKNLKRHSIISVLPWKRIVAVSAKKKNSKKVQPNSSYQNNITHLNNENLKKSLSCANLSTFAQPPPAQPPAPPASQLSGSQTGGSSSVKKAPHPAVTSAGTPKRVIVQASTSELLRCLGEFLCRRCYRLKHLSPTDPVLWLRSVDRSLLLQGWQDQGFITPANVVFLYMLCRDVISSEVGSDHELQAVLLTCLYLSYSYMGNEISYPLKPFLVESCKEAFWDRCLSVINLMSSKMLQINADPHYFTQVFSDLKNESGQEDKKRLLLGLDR
dFosB act = activators of delta FosB homodimer, primary screen, biochemical, fluorescence polarization, TAMRA-CDK5 oligo, single point; Protein FosB (Mus musculus), P13346; purified delta FosB; percent of positive-control signal above neutral wells; activation, % at 25 µM; actives 0.99% (n = 340,000);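 active = mean activation above about 17%, with every replicate also reaching it, limit read from the data, passing the limit was not always enough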
CAL PDZ FP-1 = CAL PDZ peptide-binding inhibitors, primary screen, biochemical, fluorescence polarization, Cer-tagged CAL PDZ, HTS; Golgi-associated PDZ and coiled-coil motif-containing protein (Homo sapiens), Q9HD26; purified CAL PDZ, TMR-peptide fluorescence polarization, 1 h; inhibition, % at 20 µM; actives 0.02% (n = 330,000); AID 504414, 2011;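 active = highest replicate inhibition of at least 40%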;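 note: plate controls were DMSO neutral control wells for no effect and unlabeled competitor peptide control wells for full effect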
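System: tagged CAL PDZ domain. Schedule: 1 h room-temperature incubation prior to read. Signal: fluorescence polarization (mP). Measure: percent inhibition from loss of millipolarization.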
CAL PDZ FP-2 = untagged CAL PDZ binding inhibitors, primary screen, biochemical, fluorescence polarization, HTS; purified CAL PDZ, TMR-peptide fluorescence polarization, 1 h; inhibition, % at 24.9 µM; actives 0.92% (n = 300,000);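 active = mean inhibition of at least 30% with at least half of replicates also reaching 30%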;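 note: 0% = DMSO neutral control and 100% = excess unlabeled competitor peptide PRC23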
ADP-Glo artifact = ADP-Glo luciferase interference without Dyrk1A, dose response, artefact control for Dyrk1A inhibitor project, biochemical, luminescence, cherry-pick, set 02. shares compounds with Dyrk1A ADPGlo. AC50, µM (series often up to 12 µM), inactives show at the top dose activity change, negative = inhibition. AID 588348, 2011. ADP-Glo luciferase artifact assay, no Dyrk1A. 1,300 tested, under 10 active;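 active = fitted half-maximal dose AC50 no more than ten times the top valid tested dose, with luminescence dropping as dose rises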
Numbers without * were called inactive; ! = a repeat was not active.

Cc1ccc(C)c(OCC(=O)Nc2ccc3c(c2)OCO3)c1 was read as Rtt109 Vps75 -3, CDK5 inh -2, dFosB act -19, CAL PDZ FP-1 -1 and CAL PDZ FP-2 -3.
O=C(CNC(=O)c1ccccc1)NCCc1ccc(O)c(O)c1 was read as Dyrk1A ADPGlo -6, Rtt109 Vps75 -4, CDK5 inh 2, dFosB act -3, CAL PDZ FP-1 -4 and CAL PDZ FP-2 -1.
`O=C(O)c1cc(N/N=C/c2c(O)ccc3ccccc23)ccc1Cl` gave Dyrk1A ADPGlo 73*, Rtt109 Vps75 -3, CDK5 inh -1, dFosB act -7, CAL PDZ FP-1 -1, CAL PDZ FP-2 1 and ADP-Glo artifact 8%.
Cc1cc(C(=O)CCC(=O)N(C)CC(=O)Nc2c(Cl)cccc2Cl)c(C)s1 was read as Dyrk1A ADPGlo 2, Rtt109 Vps75 4, CDK5 inh -1, dFosB act -6, CAL PDZ FP-1 -3 and CAL PDZ FP-2 -4.
Cn1c2ccccc2c(=O)c2ccc(C#CC3(N)CCCCC3)cc21 was read as Dyrk1A ADPGlo 58*, Rtt109 Vps75 -1, CDK5 inh 2, dFosB act -17, CAL PDZ FP-1 -6, CAL PDZ FP-2 -12 and ADP-Glo artifact 9%.
COc1cccc(-c2sc3ccccc3c2-c2ccc(OCCN3CCCC3)cc2)c1 was read as Dyrk1A ADPGlo 51*, Rtt109 Vps75 -2, CDK5 inh 3, dFosB act 6, CAL PDZ FP-1 -3, CAL PDZ FP-2 1 and ADP-Glo artifact 9%.
For N=c1oc2cc(O)ccc2cc1C(=O)Nc1ccc(F)cc1 the results were Dyrk1A ADPGlo 53*, Rtt109 Vps75 8, CDK5 inh 2, dFosB act -3, CAL PDZ FP-1 -1, CAL PDZ FP-2 -5 and ADP-Glo artifact 9%.
`O=C(COc1ccccc1)NCc1n[nH]c(=S)n1-c1ccccc1` gave Dyrk1A ADPGlo 1, Rtt109 Vps75 -4, CDK5 inh 3, dFosB act -8, CAL PDZ FP-1 -1 and CAL PDZ FP-2 -4.
Screening COCCN1C(=O)N(c2cccc(OC)c2)C(=O)C1CC(=O)Nc1ccc(OC)cc1 (stereo not given) returned Dyrk1A ADPGlo 2, Rtt109 Vps75 -6, CDK5 inh 1, dFosB act 3, CAL PDZ FP-1 0 and CAL PDZ FP-2 -4.
CC/C(=N\O)c1c(O)c2c(n(-c3ccccc3)c1=O)CCCC2 was read as Dyrk1A ADPGlo 1, Rtt109 Vps75 -2, CDK5 inh 0, dFosB act 6, CAL PDZ FP-1 0 and CAL PDZ FP-2 -3.
Screening CCOC(=O)Cc1cc(=O)[nH]c(/N=C(\N)Nc2ccc(C)c(C)c2)n1 returned Rtt109 Vps75 -2, CDK5 inh 0, dFosB act -7, CAL PDZ FP-1 -1 and CAL PDZ FP-2 1.
`CCOc1ccc(C(=O)NC(=S)Nc2cccc(NC(=O)c3ccco3)c2)cc1[N+](=O)[O-]` gave Dyrk1A ADPGlo 6, Rtt109 Vps75 inconclusive, CDK5 inh 1, dFosB act 8, CAL PDZ FP-1 -1 and CAL PDZ FP-2 -2.
CCN(CC)C(=O)Oc1ccc2c(c1)O/C(=C\c1ccco1)C2=O was read as Dyrk1A ADPGlo 53*, Rtt109 Vps75 13, CDK5 inh 0, dFosB act -20, CAL PDZ FP-1 0 and ADP-Glo artifact 8%.
For C/C(=C\C(=O)O)C(=O)Nc1nccs1 the results were Dyrk1A ADPGlo -3, Rtt109 Vps75 -21, CDK5 inh 1, dFosB act 0, CAL PDZ FP-1 -1 and CAL PDZ FP-2 -4.
For COc1cc(/C=C2/SC(=O)NC2=O)ccc1Oc1ccc([N+](=O)[O-])cc1[N+](=O)[O-] the results were Dyrk1A ADPGlo 80*, Rtt109 Vps75 3, CDK5 inh 1, dFosB act -1, CAL PDZ FP-1 -3, CAL PDZ FP-2 -7 and ADP-Glo artifact 9%.
For COc1ccc(-c2nc(Cn3c(SCc4cccc(F)c4)nc4ccncc43)c(C)o2)cc1OC the results were Dyrk1A ADPGlo -2, Rtt109 Vps75 0, CDK5 inh -1, dFosB act inconclusive and CAL PDZ FP-1 -2.
For C[C@@H]1C=C(C(=O)NCc2nc3ccccc3[nH]2)O[C@H](OCc2ccc(CO)cc2)C1 the results were Rtt109 Vps75 0, CDK5 inh -2, dFosB act -5, CAL PDZ FP-1 1 and CAL PDZ FP-2 1.
For COc1cc2c(C#N)c(N3CCCC3)nc(N)c2c(N)n1 the results were Dyrk1A ADPGlo 53*!, Rtt109 Vps75 -4, CDK5 inh 0, dFosB act -4, CAL PDZ FP-1 2, CAL PDZ FP-2 1 and ADP-Glo artifact 12%.
O=[N+]([O-])c1ccccc1-c1cc(-c2ccccc2O)n[nH]1 was read as Dyrk1A ADPGlo 51*, Rtt109 Vps75 -5, CDK5 inh 0, dFosB act -7, CAL PDZ FP-1 -1, CAL PDZ FP-2 -3 and ADP-Glo artifact 11%.
`CC(=O)Nc1nc2ccc(Br)cc2s1` gave Dyrk1A ADPGlo 71*, Rtt109 Vps75 12, CDK5 inh 5, dFosB act -10, CAL PDZ FP-1 -2, CAL PDZ FP-2 -3 and ADP-Glo artifact 6%.
For O=c1cc(-c2ccccc2Cl)oc2c([N+](=O)[O-])c(O)cc(O)c12 the results were Dyrk1A ADPGlo 83*, Rtt109 Vps75 1, CDK5 inh 5, dFosB act -6, CAL PDZ FP-1 -7, CAL PDZ FP-2 -8 and ADP-Glo artifact 12%.
Cc1ccc(/C=c2\sc3n(c2=O)CN(c2ccc(Br)cc2)CN=3)o1 was read as Dyrk1A ADPGlo 62*, Rtt109 Vps75 23, CDK5 inh 0, dFosB act -3, CAL PDZ FP-1 -2, CAL PDZ FP-2 -3 and ADP-Glo artifact 9%.
Screening O=C(CN1CCCCC1)NCC(=O)Nc1ccc(F)c(F)c1F returned Dyrk1A ADPGlo 5, Rtt109 Vps75 10, CDK5 inh -8, dFosB act 2, CAL PDZ FP-1 -3 and CAL PDZ FP-2 -1.
